Laboratory results reported in ChEMBL document CHEMBL3232747, “Potential anti-angiogenesis effects of p-terphenyl compounds from Polyozellus multiplex” (J Nat Prod, 2014).
pIC50: −log10 of the molar value. Calls of active or inactive are those of the source. The rule behind the calls is not given here.

Tests used:
[1] = molecular target: Vascular endothelial growth factor receptor 2 (Homo sapiens, UniProt P35968); test: Inhibition of recombinant human VEGFR2
In short: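 Recombinant VEGFR2 tyrosine kinase activity measured by ELISA using a universal tyrosine kinase assay kit; Ki8751 as positive control.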

HUVEC [2] = test: Antiangiogenic activity in HUVEC assessed as inhibition of tubule network formation after 16 hrs by fluorescence microscopic technique; format: functional, cell-based; conditions: Homo sapiens
In short: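 HUVECs (passages 2–8) plated at 1.6 × 10^4 cells on polymerized Matrigel with test compound at 2.5, 5, 7.5 or 10 μM; suramin 10 μM as positive control. Incubated 16 h, 37 °C, 5% CO2. Calcein-AM stained, imaged by fluorescence microscopy at 4×, total tubule length quantified.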

HUVEC [3] = test: Growth inhibition of HUVEC by WST-8 assay; format: functional, cell-based; conditions: Homo sapiens
In short: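 HUVECs (passages 2–8), 3 × 10^3 cells/well on collagen, adhered 12 h in EGM-2, then 12 h in EGM-2 lacking VEGF and bFGF. VEGF (1 nM) plus compound added for 72 h at 37 °C, 5% CO2. WST-8 added 2 h, absorbance at 450 nm; Ki8751 as positive control.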

HUVEC [4] = test: Antiinvasive activity in HUVEC by matrigel assay at 2.5 uM after 22 hrs by fluorescence microscopic technique; format: functional, cell-based; conditions: Homo sapiens
In short: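 HUVECs starved 5 h in serum-free EBM-2 with 0.2% BSA, then 1 × 10^5 cells with compound (2.5 or 5 μM) loaded into inserts coated with 0.2 mg/mL Matrigel. Lower chamber: EBM-2, 0.2% BSA, 20 ng/mL VEGF, 1% FBS plus compound. After 22 h at 37 °C, invaded cells calcein-AM labeled, read at 494/517 nm; mean ± SD, n = 3.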

Vascular endothelial growth factor receptor 2, sequence (P35968 whole entry): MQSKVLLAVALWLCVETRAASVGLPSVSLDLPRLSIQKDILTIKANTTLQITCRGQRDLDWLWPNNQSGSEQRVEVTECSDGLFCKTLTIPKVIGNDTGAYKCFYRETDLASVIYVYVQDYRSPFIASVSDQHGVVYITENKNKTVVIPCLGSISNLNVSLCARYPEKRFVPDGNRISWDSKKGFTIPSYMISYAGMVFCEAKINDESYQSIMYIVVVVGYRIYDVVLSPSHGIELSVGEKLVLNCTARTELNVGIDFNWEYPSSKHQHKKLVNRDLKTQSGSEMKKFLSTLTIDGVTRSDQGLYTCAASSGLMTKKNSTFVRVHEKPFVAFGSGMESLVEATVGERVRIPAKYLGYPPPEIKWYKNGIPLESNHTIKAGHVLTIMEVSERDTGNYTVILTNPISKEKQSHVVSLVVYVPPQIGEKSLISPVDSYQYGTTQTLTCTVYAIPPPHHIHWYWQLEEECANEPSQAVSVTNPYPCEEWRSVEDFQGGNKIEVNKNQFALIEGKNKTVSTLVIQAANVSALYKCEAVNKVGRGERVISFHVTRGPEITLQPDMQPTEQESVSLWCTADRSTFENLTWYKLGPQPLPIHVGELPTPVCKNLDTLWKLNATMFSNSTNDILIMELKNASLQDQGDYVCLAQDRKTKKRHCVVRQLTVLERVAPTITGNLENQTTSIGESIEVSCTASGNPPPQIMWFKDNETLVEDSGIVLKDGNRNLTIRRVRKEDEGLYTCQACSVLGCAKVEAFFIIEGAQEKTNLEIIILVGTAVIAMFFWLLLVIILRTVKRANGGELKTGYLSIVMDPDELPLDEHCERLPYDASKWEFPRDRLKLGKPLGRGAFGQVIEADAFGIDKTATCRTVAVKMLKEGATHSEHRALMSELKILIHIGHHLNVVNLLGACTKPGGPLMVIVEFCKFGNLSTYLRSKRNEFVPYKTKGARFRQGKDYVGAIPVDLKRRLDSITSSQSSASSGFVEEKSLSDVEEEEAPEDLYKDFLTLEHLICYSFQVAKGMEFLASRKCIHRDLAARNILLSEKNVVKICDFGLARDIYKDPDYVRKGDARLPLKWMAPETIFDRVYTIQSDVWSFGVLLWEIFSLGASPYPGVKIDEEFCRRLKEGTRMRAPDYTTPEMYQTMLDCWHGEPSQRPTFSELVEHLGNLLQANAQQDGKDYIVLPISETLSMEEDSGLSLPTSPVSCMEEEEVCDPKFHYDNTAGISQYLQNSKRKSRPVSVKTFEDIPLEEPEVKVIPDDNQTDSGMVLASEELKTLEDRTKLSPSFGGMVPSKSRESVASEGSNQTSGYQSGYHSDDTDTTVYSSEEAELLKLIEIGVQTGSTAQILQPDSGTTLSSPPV

In the case of CC(=O)Oc1c2oc3cc(O)c(O)cc3c2c(OC(C)=O)c2oc3cc(O)c(O)cc3c12 [POLYOZELLIN], the pIC50 [1] was 4.18, the inhibition (HUVEC [2]) was “inactive” and the pIC50 (HUVEC [3]) was 4.99.
With CC(=O)CC1(O)C(=O)c2c(oc3cc(O)c(O)cc23)-c2oc3cc(O)c(O)cc3c21 (racemic) the pIC50 [1] was 4.28, the inhibition (HUVEC [2]) was “inactive” and the pIC50 (HUVEC [3]) was 4.67.
In the case of O=C1c2oc3cc(O)c(O)cc3c2C(=O)c2oc3cc(O)c(O)cc3c21, the pIC50 [1] was 4.15, the inhibition (HUVEC [2]) was “Dose-dependent effect” and the pIC50 (HUVEC [3]) was 5.47. For the same molecule, the inhibition (HUVEC [4]) was “Active”.
In the case of O=C1C(=O)c2c(oc3cc(O)c(O)cc23)-c2oc3cc(O)c(O)cc3c21, the pIC50 [1] was 4.49, the inhibition (HUVEC [2]) was “Dose-dependent effect” and the pIC50 (HUVEC [3]) was 5.12. For the same molecule, the inhibition (HUVEC [4]) was “Active”.
For COc1cc2nccc(Oc3ccc(NC(=O)Nc4ccc(F)cc4F)c(F)c3)c2cc1OC, the pIC50 [1] was 5.62 and the pIC50 (HUVEC [3]) was 5.85.
